Values belong to the compound of their own block, whether it stands above or below them. Activity calls are given as the source filed them. No cut-off for these calls is given here.
What was measured:
[1] = system: Mus musculus; test: Antiinflammatory activity in ovalbumin-sensitized Balb/c mouse asthma model model assessed as reduction of goblet cell hyperplasia in lungs at 1 mg/kg, po by PAS staining; assay type: functional, organism-based; design: dose 1 mg/kg
Summary of the method: (§1)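 Male Balb/c mice, 6 weeks old and 20-25 g, n = 6 per group, were sensitized ip on days 0 and 14 with 100 μg OVA precipitated with 20 mg aluminum hydroxide in 200 μl PBS. They were challenged intranasally with 1% OVA in 50 μl PBS on days 15, 17, 19, 21, 23 and 25, and sacrificed on day 27.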

[2] = system: Mus musculus; test: Antiinflammatory activity in ovalbumin-sensitized Balb/c mouse asthma model model assessed as reduction of eosinophils, neutrophils, lymphocytes, and macrophages level in BAL fluid at 1 mg/kg, po; assay type: functional, organism-based; design: dose 1 mg/kg; summary of the method: as §1
[3] = system: Mus musculus; test: Antiinflammatory activity in ovalbumin-sensitized Balb/c mouse asthma model model assessed as reduction in methacholine-induced airway hyperresponsiveness at 1 mg/kg, po; assay type: functional, organism-based; design: dose 1 mg/kg
Summary of the method: (§2)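 AHR was read in OVA-sensitized/challenged Balb/c mice (n = 6 per group) 24 h after the final allergen challenge, by barometric whole-body plethysmography. A 3 min baseline came first, then inhalation of methacholine at 50 or 100 mg ml⁻¹, with the read-out as enhanced pause (Penh).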

[4] = system: Mus musculus; test: Antiinflammatory activity in ovalbumin-sensitized Balb/c mouse asthma model model assessed as reduction of airway smooth muscle thickness in lungs at 10 mg/kg, ip by IHC staining; assay type: functional, organism-based; design: dose 10 mg/kg; details: Muscle tissue; summary of the method: as §1
[5] = system: Mus musculus; test: Antiinflammatory activity in ovalbumin-sensitized Balb/c mouse asthma model model assessed as reduction of goblet cell hyperplasia in lungs at 10 mg/kg, ip by PAS staining; assay type: functional, organism-based; design: dose 10 mg/kg; summary of the method: as §1
[6] = system: Mus musculus; test: Antiinflammatory activity in ovalbumin-sensitized Balb/c mouse asthma model model assessed as reduction of eosinophils infiltration in lungs at 10 mg/kg, ip by hematoxylin and eosin staining; assay type: functional, organism-based; design: dose 10 mg/kg; summary of the method: as §1
[7] = system: Mus musculus; test: Antiinflammatory activity in ovalbumin-sensitized Balb/c mouse asthma model model assessed as reduction of eosinophils, neutrophils, lymphocytes, and macrophages level in BAL fluid at 10 mg/kg, ip; assay type: functional, organism-based; design: dose 10 mg/kg; summary of the method: as §1
[8] = system: Mus musculus; test: Antiinflammatory activity in ovalbumin-sensitized Balb/c mouse asthma model model assessed as reduction in IgE level in serum at 10 mg/kg, ip after 48 hrs of last dose by ELISA; assay type: functional, organism-based; design: dose 10 mg/kg; summary of the method: as §1
[9] = system: Mus musculus; test: Antiinflammatory activity in ovalbumin-sensitized Balb/c mouse asthma model model assessed as reduction in methacholine-induced airway hyperresponsiveness at 10 mg/kg, ip; assay type: functional, organism-based; design: dose 10 mg/kg; summary of the method: as §2
[10] = molecular target: T1, Signal transducer and activator of transcription 6 (Homo sapiens) (UniProt P42226); test: Inhibition of TNFalpha/IL4/IL1-beta-induced STAT6 phosphorylation in human A549 cells at 50 uM after 15 mins by Western blotting analysis; assay type: cell-based; details: in the assay text read “after 1 hr” for “after 15 mins”
T1 sequence (whole entry): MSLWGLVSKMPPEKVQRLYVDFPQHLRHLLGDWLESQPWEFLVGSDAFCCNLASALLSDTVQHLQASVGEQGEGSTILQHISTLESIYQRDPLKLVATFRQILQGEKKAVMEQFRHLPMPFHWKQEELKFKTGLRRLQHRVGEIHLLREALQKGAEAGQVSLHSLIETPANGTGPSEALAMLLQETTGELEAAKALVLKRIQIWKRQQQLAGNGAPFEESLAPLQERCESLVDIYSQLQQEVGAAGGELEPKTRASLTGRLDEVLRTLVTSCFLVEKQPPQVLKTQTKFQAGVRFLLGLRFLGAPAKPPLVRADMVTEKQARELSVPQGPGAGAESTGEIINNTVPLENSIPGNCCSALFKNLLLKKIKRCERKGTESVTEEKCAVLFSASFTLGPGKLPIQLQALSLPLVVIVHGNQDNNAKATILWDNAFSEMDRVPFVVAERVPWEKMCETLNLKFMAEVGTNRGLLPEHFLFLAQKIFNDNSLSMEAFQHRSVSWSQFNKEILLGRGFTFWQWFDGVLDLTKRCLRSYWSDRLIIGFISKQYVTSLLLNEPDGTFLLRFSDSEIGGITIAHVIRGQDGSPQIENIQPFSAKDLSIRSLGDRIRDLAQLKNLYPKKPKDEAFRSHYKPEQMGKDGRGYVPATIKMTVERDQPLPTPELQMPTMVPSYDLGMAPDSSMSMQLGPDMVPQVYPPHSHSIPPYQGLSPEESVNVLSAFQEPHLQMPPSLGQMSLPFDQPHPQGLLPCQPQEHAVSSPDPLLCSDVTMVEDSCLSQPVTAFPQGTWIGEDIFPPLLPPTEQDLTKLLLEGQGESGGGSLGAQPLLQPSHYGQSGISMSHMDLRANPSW
Summary of the method: (§3)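 Nuclear extracts were western blotted for p65 or phospho-STAT6, with bands normalized to PCNA by densitometry over three experiments.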

[11] = molecular target: Transcription factor p65 (Homo sapiens) (UniProt Q04206); test: Inhibition of TNFalpha/IL4/IL1-beta-induced NFkappaB p65 nuclear translocation in human A549 cells at 50 uM after 15 mins by Western blotting analysis; assay type: cell-based; details: in the assay text read “after 1 hr” for “after 15 mins”; summary of the method: as §3
Transcription factor p65 (Homo sapiens), sequence (Q04206 whole entry): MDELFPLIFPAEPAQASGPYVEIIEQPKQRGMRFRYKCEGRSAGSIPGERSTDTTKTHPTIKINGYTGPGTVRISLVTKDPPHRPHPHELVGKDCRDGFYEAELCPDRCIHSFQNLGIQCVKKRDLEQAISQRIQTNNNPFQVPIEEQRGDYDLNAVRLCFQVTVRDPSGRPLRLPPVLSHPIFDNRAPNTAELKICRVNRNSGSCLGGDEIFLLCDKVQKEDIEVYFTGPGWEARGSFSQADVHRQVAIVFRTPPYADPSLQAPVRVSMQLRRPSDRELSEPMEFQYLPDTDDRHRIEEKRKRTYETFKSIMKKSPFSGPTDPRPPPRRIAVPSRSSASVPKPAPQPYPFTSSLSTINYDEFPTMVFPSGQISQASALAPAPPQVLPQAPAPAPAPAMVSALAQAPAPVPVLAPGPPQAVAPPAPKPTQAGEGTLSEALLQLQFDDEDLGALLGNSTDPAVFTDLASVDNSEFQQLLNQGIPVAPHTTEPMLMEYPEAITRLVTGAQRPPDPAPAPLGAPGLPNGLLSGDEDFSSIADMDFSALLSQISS

[12] = system: A549; test: Inhibition of TNFalpha/IL4/IL1-beta-induced CCL11 secretion in human A549 cells at 5 uM treated 1 hr before TNFalpha/IL4/IL1-beta stimulation measured after 24 hrs by ELISA; assay type: functional
Summary of the method: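 Confluent A549 cells were held in serum-free RPMI for 24 h, pretreated 1 h with 0-50 μM, then stimulated with IL-1β (10 ng ml⁻¹), TNF-α (100 ng ml⁻¹) and IL-4 (100 ng ml⁻¹) for 24 h. Eotaxin in the supernatant was measured by ELISA; three independent experiments were run.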

[13] = system: A549; test: Cytotoxicity against human A549 cells assessed as cell viability at 50 uM after 24 hrs by MTS assay; assay type: cell-based; details: a549, 24 h
Summary of the method: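 A549 cells were seeded at 2×10⁴ cells per well and grown 24 h at 37 °C, then exposed to 0, 5, 10 or 50 μM for 24 h. MTS reagent was added for a further 4 h and absorbance read at 490 nm; assays were run in triplicate.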

Structure (SMILES): C[C@@H]1C[C@H]2[C@@H]3CCC4=CC(=O)C=C[C@]4(C)[C@@]3(F)[C@@H](O)C[C@]2(C)[C@@]1(O)C(=O)CO
- Activity [1]: Active
- Activity [2]: Active
- Activity [3]: Active

- inhibition [10]: Active
- inhibition [11]: inactive
Structure (SMILES): COc1cc(-c2cc3c(C(C)=O)c(C)oc(=O)c3c(=O)o2)cc(OC)c1OC
- Activity [4]: Active
- Activity [5]: Active
- Activity [6]: Active
- Activity [7]: Active
- Activity [8]: Active
- Activity [9]: Active
- inhibition at 5 µM [12]: 75%
- Activity [13]: Non-toxic

From ChEMBL document CHEMBL2440088, “A synthetic compound, 4-acetyl-3-methyl-6-(3,4,5-trimethoxyphenyl)pyrano[3,4-c]pyran-1,8-dione, ameliorates ovalbumin-induced asthma” (Bioorg Med Chem, 2013)
